Experimental data published in ChEMBL document CHEMBL1153724, “Multivalent binding oligomers inhibit HIV Tat-TAR interaction critical for viral replication” (Bioorg Med Chem Lett, 2009).
Active and inactive are the calls of the source. The calls are words filed in the database; no cut-off is given here.

Experiments:
[1] = test system: PBMC; assay: Cytotoxicity against human PBMC cells by XTT assay; assay type: cell-based
[2] = target: Nucleic Acid; assay: Inhibition of fluorescein labeled Tat-peptide binding to HIV1 TAR RNA after 60 mins by FRET assay; assay type: nucleic-acid assay, Human immunodeficiency virus 1
Method in brief: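 Competition assay: inhibition of association between TAR RNA and a fluorescently labeled Tat-derived peptide, read by fluorescence; IC50 values derived.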

[3] = test system: Nucleic Acid; assay: Induction of aggregation of 32P labeled HIV1 TAR RNA after 60 mins by native gel electrophoresis; assay type: nucleic-acid assay, Human immunodeficiency virus 1
[4] = target: Nucleic Acid; assay: Inhibition of fluorescein labeled Rev binding to HIV1 RRE RNA assessed as decrease of fluorescent anisotropy at 20 uM after 1 hour by fluorescence polarization-based assay; assay type: nucleic-acid assay, Human immunodeficiency virus 1
Method in brief: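 Competition assay tracking Rev binding to RRE by fluorescence; tested up to 20 μM.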

[5] = test system: Human immunodeficiency virus 1; assay: Antiviral activity against HIV1 Ba-L infected in PBMCs assessed as reverse transcriptase activity after 7 days by MTS assay; assay type: functional, organism-based; settings: Human immunodeficiency virus 1, Ba-L, 168 h
[6] = Cytotoxicity in human HeLa cells transfected with HIV Tat-LTR by FITC-conjugated DAPI staining by fluorescence microscopy; assay type: cell-based; settings: read-out: TC50 (the source's name)
[7] = Cytotoxicity in human HeLa cells transfected with HIV Rev-LTR by FITC-conjugated DAPI staining by fluorescence microscopy; assay type: cell-based; settings: read-out: TC50 (the source's name)
[8] = test system: Human immunodeficiency virus 1; assay: Antiviral activity against HIV1 CMU06 infected in PBMCs assessed as reverse transcriptase activity after 7 days by XTT assay; assay type: functional, organism-based; settings: Human immunodeficiency virus 1, CMU06, 168 h
[9] = test system: Human immunodeficiency virus 1; assay: Antiviral activity against HIV1 JV1083 infected in PBMCs assessed as reverse transcriptase activity after 7 days by XTT assay; assay type: functional, organism-based; settings: Human immunodeficiency virus 1, JV1083, 168 h
[10] = Inhibition of HIV1 Rev transfected in human HeLa cells after 48 hrs by duel luciferase reporter gene assay; assay type: cell-based; settings: Human immunodeficiency virus 1, HeLa
Method in brief: (§1)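 Analogous stably modified HeLa dual-luciferase system for Rev-RRE function, used as a specificity control; activity followed by luminescence up to 100 μM.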

[11] = test system: Human immunodeficiency virus 1; assay: Inhibition of HIV1 viral entry into the human TZM-bl cells assessed as decrease of luminescence at 25 uM after 18 hrs by luciferase reporter gene assay; assay type: functional, organism-based
Method in brief: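 Viral entry checked in TZM-bl cells with a cell-based entry inhibition assay at concentrations up to 25 μM.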

[12] = test system: Human immunodeficiency virus 1; assay: Antiviral activity against HIV1 HT/92/599 infected in PBMCs assessed as reverse transcriptase activity after 7 days by XTT assay; assay type: functional, organism-based; settings: Human immunodeficiency virus 1, HT/92/599, 168 h
[13] = test system: Human immunodeficiency virus 1; assay: Antiviral activity against HIV1 BR/93/020 infected in PBMCs assessed as reverse transcriptase activity after 7 days by XTT assay; assay type: functional, organism-based; settings: Human immunodeficiency virus 1, BR/93/020, 168 h
[14] = test system: Human immunodeficiency virus 1; assay: Antiviral activity against HIV1 97ZA003 infected in PBMCs assessed as reverse transcriptase activity after 7 days by XTT assay; assay type: functional, organism-based; settings: Human immunodeficiency virus 1, 97ZA003, 168 h
[15] = test system: Human immunodeficiency virus 1; assay: Antiviral activity against HIV1 UG/92/001 infected in PBMCs assessed as reverse transcriptase activity after 7 days by XTT assay; assay type: functional, organism-based; settings: Human immunodeficiency virus 1, UG/92/001, 168 h
[16] = test system: Human immunodeficiency virus 1; assay: Antiviral activity against HIV1 UG/92/029 infected in PBMCs assessed as reverse transcriptase activity after 7 days by XTT assay; assay type: functional, organism-based; settings: Human immunodeficiency virus 1, UG/92/029, 168 h
[17] = test system: Human immunodeficiency virus 1; assay: Antiviral activity against HIV1 BCF02 infected in PBMCs assessed as reverse transcriptase activity after 7 days by XTT assay; assay type: functional, organism-based; settings: Human immunodeficiency virus 1, BCF02, 168 h
[18] = test system: Nucleic Acid; assay: Selectivity for HIV1 TAR RNA over HIV1 RRE RNA; assay type: nucleic-acid assay; settings: Human immunodeficiency virus 1
[19] = test system: HeLa; assay: Inhibition of HIV1 Rev transfected in human HeLa cells up to 100 uM after 48 hrs by duel luciferase reporter gene assay; assay type: cell-based; settings: Human immunodeficiency virus 1; method in brief: as §1

Compound | IC50 [1] [µM] | EC50 [2] [µM] | IC50 [4] [µM] | IC50 [5] [µM] | CC50 [6] [µM] | CC50 [7] [µM] | IC50 [10] [µM] | other results
NC(=O)CCNC[C@H](Cc1ccc(O)cc1)NC[C@H](Cc1ccc(O)cc1)NC[C@H](Cc1ccc(O)cc1)NC[C@@H](N)Cc1ccc(O)cc1 | 46 | 8.9 | > 20 | 11 |  |  |  | EC50 [3]: 450 µM
NC(=O)CCNC[C@H](Cc1ccc(O)cc1)NC[C@H](Cc1ccc(O)cc1)NC[C@H](Cc1ccc(O)cc1)NC[C@H](Cc1ccc(O)cc1)NC[C@H](Cc1ccc(O)cc1)NC[C@H](Cc1ccc(O)cc1)NC[C@H](Cc1ccc(O)cc1)NC[C@@H](N)Cc1ccc(O)cc1 |  | 0.18 |  |  |  |  |  | 
C[C@@H](CN[C@H](CN[C@H](CN[C@H](CNCCC(N)=O)Cc1ccc(O)cc1)Cc1ccc(O)cc1)Cc1ccc(O)cc1)NC[C@H](Cc1ccc(O)cc1)NC[C@H](Cc1ccc(O)cc1)NC[C@@H](N)Cc1ccc(O)cc1 | 55 | 0.5 | > 20 | 4 | > 100 | > 100 | 60 | IC50 [8]: 18.2 µM; IC50 [9]: 11.9 µM; inhibition [11]: inactive; IC50 [12]: 4.5 µM; IC50 [13]: 5.1 µM; IC50 [14]: 25 µM; IC50 [15]: 2.3 µM; IC50 [16]: 2.3 µM; IC50 [17]: 16.3 µM
C[C@H](N)CN[C@H](CN[C@H](CN[C@H](CN[C@H](CN[C@H](CNCCC(N)=O)Cc1ccc(O)cc1)Cc1ccc(O)cc1)Cc1ccc(O)cc1)Cc1ccc(O)cc1)Cc1ccc(O)cc1 |  | 3.26 |  |  |  |  |  | 
C[C@@H](CN[C@H](CN[C@H](CN[C@H](CNCCC(N)=O)Cc1ccc(O)cc1)Cc1ccc(O)cc1)Cc1ccc(O)cc1)NC[C@H](Cc1ccc(O)cc1)NC[C@H](Cc1ccc(O)cc1)NC[C@H](Cc1ccc(O)cc1)NC[C@@H](N)Cc1ccc(O)cc1 |  | 0.18 |  |  | 2.4 |  |  | 
C[C@@H](CN[C@H](CN[C@H](CN[C@H](CNCCC(N)=O)Cc1ccc(O)cc1)Cc1ccc(O)cc1)Cc1ccc(O)cc1)NC[C@H](Cc1ccc(O)cc1)NC[C@@H](N)Cc1ccc(O)cc1 | 56 | 1.63 | > 20 | 5 | > 100 | > 100 | > 100 | IC50 [8]: 7.7 µM; IC50 [9]: 17.8 µM; inhibition [11]: inactive; IC50 [12]: 12.7 µM; IC50 [13]: 7.5 µM; IC50 [14]: 32 µM; Selectivity Index [18]: 20; inhibition [19]: inactive; IC50 [15]: 5.1 µM; IC50 [16]: 4.5 µM; IC50 [17]: 20.1 µM
C[C@H](N)CN[C@@H](C)CN[C@@H](C)CN[C@@H](C)CN[C@@H](C)CN[C@H](CNCCC(N)=O)Cc1ccc(O)cc1 |  | 13.9 |  |  |  |  |  | 
NC(=O)CCNC[C@H](Cc1ccc(O)cc1)NC[C@H](Cc1ccc(O)cc1)NC[C@@H](N)Cc1ccc(O)cc1 |  | 83.8 | > 50 |  | > 100 | > 100 | > 100 | EC50 [3]: 490 µM
NC(=O)CCNC[C@H](Cc1ccc(O)cc1)NC[C@H](Cc1ccc(O)cc1)NC[C@H](Cc1ccc(O)cc1)NC[C@H](Cc1ccc(O)cc1)NC[C@H](Cc1ccc(O)cc1)NC[C@H](Cc1ccc(O)cc1)NC[C@@H](N)Cc1ccc(O)cc1 |  | 0.47 |  |  |  |  |  | 
NCCCC[C@@H](CN[C@H](CN[C@H](CN[C@H](CNCCC(N)=O)Cc1ccc(O)cc1)Cc1ccc(O)cc1)Cc1ccc(O)cc1)NC[C@H](Cc1c[nH]c2ccccc12)NC[C@@H](N)Cc1ccc(O)cc1 |  | 0.3 |  |  |  |  |  | 
C[C@@H](CN[C@H](CN[C@H](CNCCC(N)=O)Cc1ccc(O)cc1)Cc1ccc(O)cc1)NC[C@H](Cc1ccc(O)cc1)NC[C@H](Cc1ccc(O)cc1)NC[C@@H](N)Cc1ccc(O)cc1 |  | 3.32 |  |  |  |  |  | 
NC(=O)CCNC[C@H](Cc1ccc(O)cc1)NC[C@H](Cc1ccc(O)cc1)NC[C@H](Cc1ccc(O)cc1)NC[C@H](Cc1ccc(O)cc1)NC[C@H](Cc1ccc(O)cc1)NC[C@@H](N)Cc1ccc(O)cc1 | 76 | 1.7 | > 20 | 2 | > 100 | > 100 | 34 | IC50 [8]: 19 µM; IC50 [9]: 13.1 µM; inhibition [11]: inactive; IC50 [12]: 8.8 µM; EC50 [3]: 40 µM; IC50 [13]: 4.7 µM; IC50 [14]: 27 µM; Selectivity Index [18]: 20; IC50 [15]: 6 µM; IC50 [16]: 6.7 µM; IC50 [17]: 18.9 µM
NCCCC[C@@H](CN[C@H](CNCCC(N)=O)Cc1ccc(O)cc1)NC[C@H](Cc1ccc(O)cc1)NC[C@H](CCCCN)NC[C@H](Cc1c[nH]c2ccccc12)NC[C@@H](N)Cc1ccc(O)cc1 |  | 0.24 |  |  | 12 |  |  | 
C[C@@H](CN[C@H](CNCCC(N)=O)Cc1ccc(O)cc1)NC[C@H](Cc1ccc(O)cc1)NC[C@H](Cc1ccc(O)cc1)NC[C@H](Cc1ccc(O)cc1)NC[C@@H](N)Cc1ccc(O)cc1 |  | 1.93 |  |  |  |  |  | 
NCCCC[C@@H](CN[C@H](CN[C@H](CN[C@H](CNCCC(N)=O)Cc1ccc(O)cc1)Cc1ccc(O)cc1)Cc1ccc(O)cc1)NC[C@H](Cc1ccc(O)cc1)NC[C@@H](N)Cc1ccc(O)cc1 | 80 | 0.45 |  | 7 | > 100 | > 100 | > 100 | 
NC(=O)CCNC[C@H](Cc1ccc(O)cc1)NC[C@H](Cc1ccc(O)cc1)NC[C@H](Cc1ccc(O)cc1)NC[C@H](Cc1ccc(O)cc1)NC[C@@H](N)Cc1ccc(O)cc1 | 67 | 2.96 | > 20 | 9 | > 100 | > 100 | > 100 | EC50 [3]: 220 µM
NCCCC[C@@H](CN[C@H](CNCCC(N)=O)Cc1ccc(O)cc1)NC[C@H](Cc1ccc(O)cc1)NC[C@H](CCCCN)NC[C@H](Cc1ccc(O)cc1)NC[C@@H](N)Cc1ccc(O)cc1 |  | 0.36 |  |  | 38 |  |  | 
C[C@@H](CN[C@H](CN[C@H](CN[C@H](CN[C@H](CNCCC(N)=O)Cc1ccc(O)cc1)Cc1ccc(O)cc1)Cc1ccc(O)cc1)Cc1ccc(O)cc1)NC[C@@H](N)Cc1ccc(O)cc1 |  | 3.94 |  |  |  |  |  | 
